Compounds with a hit are over-represented: about 3.9% of the library has one in this group of screens.
ANO1 activ: activates or potentiates the mouse TMEM16A chloride channel | HEK293 TMEM16A/YFP-H148Q/I152L, iodide quench fluorescence; stronger effect = lower value | B-score at 10 µM | actives 0.3% (n = 340,000) | AID 623877;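 active = fluorescence-ratio B-score plate-corrected deviation score at least 3 library SD below zero, with starting fluorescence score within 5 deviations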;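 note: channel opened by trigger with iodide after compound preincubation; score built on the fluorescence ratio of max minus min over baseline; more negative score means more quench and so TMEM16A activation or potentiation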
TAAR1 agonist: human TAAR1 agonism. Q96RJ0. CHO RD-HGA16 TAAR1, Fluo-8 calcium fluorescence; vehicle wells 0%, saturating PEA agonist 100%. activation, % at 3 µM. actives 0.99% (n = 360,000);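 active = activation above the mean activation of all test compounds in the run plus 3 SD, cut at about 38% in these data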
Target sequence (Q96RJ0 whole entry, looked up): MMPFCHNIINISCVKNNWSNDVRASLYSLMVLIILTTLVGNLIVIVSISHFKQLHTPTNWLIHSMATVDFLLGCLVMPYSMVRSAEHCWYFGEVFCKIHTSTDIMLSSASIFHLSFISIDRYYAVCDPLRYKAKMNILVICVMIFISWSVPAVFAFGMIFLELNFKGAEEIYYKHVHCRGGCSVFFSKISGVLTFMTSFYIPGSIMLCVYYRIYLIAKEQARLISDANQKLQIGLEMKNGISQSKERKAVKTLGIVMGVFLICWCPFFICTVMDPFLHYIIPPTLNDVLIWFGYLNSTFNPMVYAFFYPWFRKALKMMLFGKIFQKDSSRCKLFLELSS
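Test system: RD-HGA16 (CHO) cells co-expressing Gα16 and hTAAR1 | Doses: Single dose, 3 µM | Schedule: 17-24 h seeding, 75 min 37 °C dye, 30 min RT | Evaluation: % activation from peak over basal fluorescence ratio, DMSO-to-PEA scaled | Technique: Kinetic Fluo-8 calcium fluorescence | Benchmarks: Low control DMSO, high control PEA (EC100)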
CRFBP-R2 block: blocks CRF-induced signaling of the CRF-BP/CRF-R2 complex; HEK293 CRF-R2/CRF-BP, CRF-induced calcium fluorescence; inhibition, % at 11.8 µM; actives 0.59% (n = 350,000);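 active = inhibition of the ligand-induced calcium signal above about 50% at the single tested concentration, limit read from the data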
CRFR2-BP ag: agonists of human CRF-binding protein/CRF-R2 receptor complex; activation, % at 13.2 µM; HEK293 CRF-R2/CRF-BP, calcium dye fluorescence (FLIPR); percent of saturating CRF peptide response; AID 588473; actives 0.46% (n = 350,000);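 active = activation of at least 50%, plus an integration ratio under a set limit after plate pattern correction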
TMEM16A inh: blocks the mouse calcium-activated chloride channel TMEM16A; HEK293 TMEM16A/YFP iodide influx fluorescence, ionomycin; normalized B-score (activity score, 25-100; higher = stronger inhibition) at 10 µM; actives 1.2% (n = 310,000);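 active = ratio plate-corrected score three or more library SD toward inhibition, starting fluorescence score within five deviations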;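 note: score derived from kinetic fluorescence span divided by baseline fluorescence per well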
TAAR1 antag: human TAAR1 antagonism; actives 1.5% (n = 360,000); Q96RJ0; AID 624466; inhibition, % at 3 µM; CHO RD-HGA16 TAAR1, Fluo-8 calcium fluorescence, antagonist;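 active = inhibition above a per-plate cutoff, the mean inhibition of test compounds on that plate plus 3 SD, cut at about 49% in these data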
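test system = CHO RD-HGA16 cells bearing hTAAR1 | replication = singlicate | controls = DMSO-only wells and EC80 β-PEA-stimulated wells | reagent = EC80 β-phenethylamine stimulus | read-out basis = percent inhibition of PEA-evoked calcium signal, max/basal emission ratio | schedule = seeding 17-24 h prior, 75-min 37 °C, 30-min RT dye loading | signal = kinetic Fluo-8 calcium fluorescence measurement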
A number is an active result; 0 = inactive; - = not tested or not shown.

SMILES | ANO1 activ | TAAR1 agonist | CRFBP-R2 block | CRFR2-BP ag | TMEM16A inh | TAAR1 antag
CCCCN(C(=O)c1ccc(S(=O)(=O)N(C)C)cc1)c1nc2ccccc2s1 | -9.05 | 0 | 0 | 0 | 0 | 0
O=C(COc1cc(F)ccc1[N+](=O)[O-])Nc1cc(S(=O)(=O)N2CCCC2)ccc1Cl | 0 | 0 | 0 | 0 | - | 0
C=CCC(C(=O)OC)(C(=O)OC)c1ccccc1[N+](=O)[O-] | 0 | 0 | 0 | 0 | 0 | 0
C=CCN1C=CC(=CC=C(C#N)C#N)C=C1 | -7.7 | 0 | 0 | 67 | 0 | 0
COCCNc1nc2c(S(=O)(=O)c3cc(C)ccc3C)nnn2c2ccccc12 | 0 | 0 | 50 | 0 | 0 | 0
COc1ccc2c(c1)c(C(C)=O)c(C)n2C | 0 | 0 | 0 | 0 | 0 | 0
Cc1cc(NCc2ccccc2)n2ncc(-c3ccccc3)c2n1 | 0 | 0 | 0 | 0 | 0 | 0
COc1ccccc1NC(=O)Cc1nn(C)c(=O)c2ccccc12 | 0 | - | 0 | 0 | 25 | -
COc1nnc(-c2ccc(N3CCCCC3)c(NC(=O)C3CCCCC3)c2)c2ccccc12 | 0 | 0 | 0 | 0 | 100 | 0
Cc1cc(C)c2c(CC(=O)Nc3nccs3)coc2c1 | 0 | 0 | 99.4 | 0 | 0 | 0
O=C(/C=C/c1c(Cl)cccc1Cl)NCCc1ccccc1 | 0 | 38 | 0 | 0 | 0 | 0
Cc1ccc(/C(C#N)=C\c2ccc(N3CCOCC3)o2)cc1 | 0 | 0 | 0 | 0 | 0 | 0
O=C(c1ccc(S(=O)(=O)Nc2cccc(C(F)(F)F)c2)cc1)N1CCOCC1 | 0 | 0 | 0 | 0 | 0 | 0
O=C(O)CCC1c2cc3c4cc2OC2Oc5cc6c(cc51)C(CCC(=O)O)c1cc5c7cc1OC(O6)c1cc6cc(c1)Oc1cc(cc(C(=O)O)c1)Oc1cc8cc(c1)C(Oc1cc(c(cc1C5CCC(=O)O)C3CCC(=O)O)OC(O4)c1cc(cc(c1)Oc1cc(cc(C(=O)O)c1)O8)Oc1cc(cc(C(=O)O)c1)Oc1cc(cc2c1)Oc1cc(cc(C(=O)O)c1)O6)O7 (configuration not stated) | - | - | - | - | 25 | -
COc1ccc(C(=O)Nn2c(SCC(=O)N3CCC(C)CC3)nc3ccccc3c2=O)cc1 | 0 | 0 | 0 | 0 | 0 | 0
O=C(c1ccccc1)c1coc2c1C(=O)c1ccccc1C2=O | 0 | 0 | 0 | 0 | 0 | 0
O=C(NC(c1ccc(F)cc1)c1ccc2ccccc2n1)C1CCN(Cc2ccc3ccccc3n2)CC1 (configuration not stated) | - | 0 | - | - | - | 0
Clc1ccc(C(Cn2ccnc2)OCc2c(Cl)cccc2Cl)c(Cl)c1 (configuration not stated) | 0 | 0 | 0 | 0 | 0 | 51.0
Cc1ccc2nc(N(CCCN(C)C)C(=O)c3ccc4c(c3)CCCC4)sc2c1 | 0 | 38.0 | 0 | 0 | 0 | 0
Cn1c(-c2cnn(-c3ccccc3)c2N)n[nH]c1=S | 0 | 0 | 0 | 0 | 0 | 0
Cc1nn(S(=O)(=O)c2cccc([N+](=O)[O-])c2)c(C)c1Br | 0 | 0 | 0 | 0 | 0 | 0
O=C(Oc1ccc2c(c1)OCO2)c1ccc(Br)c(S(=O)(=O)N2CCOCC2)c1 | 0 | 0 | 0 | 0 | 0 | 51
CNC(=O)C(C)NS(=O)(=O)c1ccc(F)cc1 (configuration not stated) | 0 | 0 | 0 | 0 | 0 | 0
O=C(c1ccc(F)cc1)N(Cc1ccco1)C1CCS(=O)(=O)C1 (configuration not stated) | 0 | 0 | 0 | 0 | 0 | 0
Cc1c(C=O)c2ccccc2n1CC(=O)NC(C)c1ccccc1 (configuration not stated) | 0 | 0 | 0 | 0 | 0 | 0
SMILES | ANO1 activ | TAAR1 agonist | CRFBP-R2 block | CRFR2-BP ag | TMEM16A inh | TAAR1 antag
Cc1ccc(C)c(NC(=S)NCCCN2CCOCC2)c1 | 0 | 0 | 126 | 0 | 0 | 0
c1cncc(-c2nc(NCc3ccc4c(c3)OCO4)c3ccccc3n2)c1 | 0 | 0 | 0 | 0 | 0 | 0
COc1cc(C(=O)NCc2nnc(SCC(=O)NCCc3ccccc3)o2)cc(OC)c1OC | 0 | 0 | 0 | 0 | 0 | 0
CC(=O)c1cccc(NC(=O)CN(C)S(=O)(=O)c2cccc3nsnc23)c1 | 0 | 0 | 0 | 0 | 0 | 0
CCN(C[C@H]1N[C@@](CC)(C(=O)OC)[C@H]2C(=O)N(Cc3ccccc3)C(=O)[C@@H]12)S(=O)(=O)c1ccc(F)cc1 | - | 0 | 0 | 0 | - | 0
COc1ccc(CNC(=O)c2sc(=S)n(-c3ccc(OC)cc3)c2N)cc1 | 0 | - | 66 | 0 | 0 | -
Cc1noc(C)c1CSCC(=O)N1CCN(c2ccc([N+](=O)[O-])cc2)CC1 | 0 | 0 | 0 | 0 | 25 | 0
COc1ccc(N=C(N)SCc2ccccn2)cc1 | 0 | 0 | 0 | 61.9 | 0 | 0
CCSc1nnc(NC(=O)CCN2C(=O)C3CCCCC3C2=O)s1 (configuration not stated) | 0 | 0 | 0 | 0 | - | 0
Cc1ccc2nc(/C(C#N)=C\c3ccc(N4CCOCC4)o3)[nH]c2c1 | 0 | 43 | 0 | 0 | 0 | 0
Cc1ccc(F)cc1NC(=O)CN1C(=O)NC2(CCCc3ccccc32)C1=O (configuration not stated) | 0 | 0 | 0 | 0 | 0 | 0
Cc1ccc([C@H]2C[C@H](O)[C@@H](n3cc(C4CC4)nn3)CN2Cc2cccs2)cc1 | - | 41 | 0 | 0 | - | 0
Cc1ccc(C)c(NC(=O)C(=O)NCCCN2CCOCC2)c1 | 0 | 0 | 0 | 0 | 0 | 0
Cc1c(-c2ncn[nH]2)sc(C#N)c1-c1ccccc1 | 0 | 0 | 58.8 | 0 | 0 | 0
CCCCN(C(=O)c1ccc(S(=O)(=O)N(C)C)cc1)c1ccccc1 | 0 | 0 | 0 | 0 | 0 | 0
CCCOc1ccc(C2=CSC3=NCCN23)cc1 | 0 | 0 | 0 | 0 | 0 | 0
COc1ccc(CN2Cc3cccc4c3[C@@H](CC2=O)[C@H](O)[C@H](O)C4)cc1 | -9.2 | 0 | 0 | 0 | - | 0
O=C(O)C(c1ccccc1)N1C(=O)/C(=C\c2ccc(-c3ccc(Br)cc3)o2)SC1=S (configuration not stated) | 0 | 0 | 0 | 85 | - | 0
Cc1ccc(-c2cccc(-c3cc(=O)oc4ccc(C(C)(C)C)cc34)c2)cc1 | 0 | 0 | 0 | 0 | - | 0
O=C(c1ccc(Br)cc1)c1cc2ccc(O)cc2oc1=O | 0 | 0 | 0 | 0 | 25 | 0
Cc1cc(C)c2c(n1)sc1c(O)cc(=O)[nH]c12 | 0 | 0 | 0 | 0 | 0 | 0
O=C(COC(=O)c1ccc(O)cc1)Nc1ccccc1-c1ccccc1 | 0 | 0 | 0 | 0 | 0 | 61
O=C(/C=C/c1ccc(Cl)cc1)NC(=S)NN1CCCCC1c1cccnc1 (configuration not stated) | - | - | - | - | 0 | -
Cc1cccc(C(=O)Nc2ccccc2C(=O)OCC(=O)Nc2ccc(C#N)cc2)c1 | 0 | 0 | 0 | 0 | 0 | 58
O=C(Nc1ccc(Br)cc1Br)C1CC(=O)N(Cc2ccccc2)C1 (configuration not stated) | 0 | 0 | 0 | 0 | 0 | 0

Screening results as filed in PubChem.
